Assay results as given in ChEMBL document CHEMBL4184228, “Reversed isoniazids: Design, synthesis and evaluation against Mycobacterium tuberculosis” (Bioorg Med Chem, 2018).
In brackets after ≈: the same amount, converted by molar mass. Activity calls are given as the source filed them. No cut-off for these calls is given here.

Experiments:
[1] = system: Mycobacterium tuberculosis; assay: Antimycobacterial activity against isoniazid mono-resistant Mycobacterium tuberculosis isolate R5401 by two fold serial dilution based fluorescence assay; assay type: functional
Procedure, shortened: (§1)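 MGIT 960 (BACTEC) broth assay in 7H9 with 1% OADC and 0.05% Tween 80. Compounds are 10 mM DMSO stocks, two-fold serially diluted, final DMSO ≤1.2%, top concentration 10 µM. Tubes incubated at 37°C with growth units read daily. MIC99 is set against a 1% drug-free growth control tube.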

[2] = Selectivity index, ratio of IC50 for CHO cells to MIC99 for isoniazid mono-resistant Mycobacterium tuberculosis isolate R5401; assay type: toxicity; conditions: hamster, read-out: Selectivity Index
[3] = system: Mycobacterium tuberculosis variant bovis BCG; assay: Inhibition of efflux pump in Mycobacterium bovis BCG infected in macrophages assessed as accumulation of ethidium bromide at 50 uM by measuring increase in fluorescence intensity after 1 hr by flow cytometric assay relative to control; design: Activity: scale not given: the % may be the effect or the level left
[4] = system: Mycobacterium tuberculosis; assay: Antimycobacterial activity against isoniazid mono-resistant Mycobacterium tuberculosis isolate R73 by two fold serial dilution based fluorescence assay; assay type: functional; procedure, shortened: as §1
[5] = system: Mycobacterium tuberculosis; assay: Antimycobacterial activity against isoniazid mono-resistant Mycobacterium tuberculosis isolate R4965 by two fold serial dilution based fluorescence assay; assay type: functional; procedure, shortened: as §1
[6] = system: Mycobacterium tuberculosis variant bovis BCG; assay: Potency index, ratio of compound effect to CPZ effect for inhibition of efflux pump in Mycobacterium bovis BCG
[7] = system: Mycobacterium tuberculosis variant bovis BCG; assay: Inhibition of efflux pump in Mycobacterium bovis BCG infected in macrophages assessed as accumulation of ethidium bromide at 25 uM by measuring increase in fluorescence intensity after 1 hr by flow cytometric assay; design: Activity: scale not given: the % may be the effect or the level left
[8] = system: Mycobacterium tuberculosis variant bovis BCG; assay: Inhibition of efflux pump in Mycobacterium bovis BCG infected in macrophages assessed as accumulation of ethidium bromide at 10 uM by measuring increase in fluorescence intensity after 1 hr by flow cytometric assay; design: scale not given: the % may be the effect or the level left
[9] = Selectivity ratio of MIC99 for Mycobacterium tuberculosis H37Rv to MIC99 for isoniazid mono-resistant Mycobacterium tuberculosis isolate R5401; assay type: functional

Structure (SMILES)	MIC99 [1]	selectivity ratio [2]	inhibition [3]	MIC99 [4]	MIC99 [5]	Activity [3]	Ratio [6]	Activity [7]	Activity [8]	Ratio [9]	inhibition [7]
NNC(=O)c1ccncc1 [ISONIAZID]	2.5 µM (≈ 0.343 µg/mL)	> 35	Active								
O=C(NNCCCN1c2ccccc2Sc2ccccc21)c1ccncc1	> 10 µM		Active	> 10 µM	> 10 µM						
O=C(NNCCCN1CCN(C2c3ccccc3CCc3ccccc32)CC1)c1ccncc1	> 10 µM			> 10 µM	> 10 µM						
O=C(NNCCCN1c2ccccc2Sc2ccccc21)c1ccccc1				> 10 µM	> 10 µM	40 to 90%	2				
O=C(NNCCCNCCCN1c2ccccc2Sc2ccccc21)c1ccncc1	> 10 µM			> 10 µM	> 10 µM						
O=C(NNCCCN1CCC(=C2c3ccccc3Sc3ccc(Cl)cc32)CC1)c1ccncc1	1.25 µM (≈ 0.614 µg/mL)	237		> 10 µM	> 10 µM						
O=C(NNCCCN1c2ccccc2CCc2ccccc21)c1ccncc1	> 10 µM		Active	> 10 µM	> 10 µM						
O=C(NNCCCN1CCC(=C2c3ccccc3Sc3ccccc32)CC1)c1ccncc1	2.5 µM (≈ 1.14 µg/mL)	60.8		> 10 µM	> 10 µM						
O=C(NNCCCN1c2ccccc2Sc2ccc(Cl)cc21)c1ccncc1	> 10 µM			> 10 µM	> 10 µM		2	40 to 90%			
O=C(NNCCCN1CCC(N2c3ccccc3Sc3ccc(Cl)cc32)CC1)c1ccncc1	1 µM (≈ 0.494 µg/mL)	37		> 10 µM	> 10 µM		2		40 to 90%		
O=C(NNCCCN1CCC(N2c3ccccc3Sc3ccccc32)CC1)c1ccncc1	2.5 µM (≈ 1.15 µg/mL)	48.8		> 10 µM	> 10 µM					2	
O=C(NNCCCN1CCN(C(c2ccccc2)c2ccccc2)CC1)c1ccncc1	2.5 µM (≈ 1.07 µg/mL)	19.3		> 10 µM	> 10 µM					2	
O=C(NNCCCNCCCN1c2ccccc2Sc2ccc(Cl)cc21)c1ccncc1	> 10 µM			> 10 µM	> 10 µM						
O=C(NNCCCN1CCN(C(c2ccccc2)(c2ccccc2)c2ccccc2)CC1)c1ccncc1	2.5 µM (≈ 1.26 µg/mL)	78.1		> 10 µM	> 10 µM						
O=C(NNCCCN1c2ccccc2Sc2ccc(Cl)cc21)c1ccccc1				> 10 µM	> 10 µM	40 to 90%	2				
O=C(NNCCCN1CCN(CC(O)(c2ccccc2)c2ccccc2)CC1)c1ccncc1	2.5 µM (≈ 1.15 µg/mL)	139		> 10 µM	> 10 µM						
O=C(NNCCCN1CCC(=C2c3ccccc3C=Cc3ccccc32)CC1)c1ccncc1	2.5 µM (≈ 1.13 µg/mL)	59.2		> 10 µM	> 10 µM						
CN(C)CCCN1c2ccccc2Sc2ccc(Cl)cc21 [CHLORPROMAZINE]											Active
